# Experiments:
# [1] = system: SNB-75; assay: Growth inhibition of human SNB75 cells after 48 hrs by coulter counting analysis; assay type: functional; conditions: SNB-75, 48 h
# Outline: (§1)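 Five-dose NCI-60 follow-up, 0.01–100 µM, made from DMSO stock in buffered saline (final DMSO <1%), in duplicate wells. Cells in RPMI 1640 with 10% FBS at 6×10^4 cells/ml, 37 °C, 5% CO2, 48 h. Cells diluted tenfold in saline, Coulter-counted and corrected for dilution. GI50, TGI and LC50 taken from log concentration–percent growth curves.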
# [2] = system: HCT-116; assay: Growth inhibition of human HCT116 cells after 48 hrs by coulter counting analysis; assay type: functional; conditions: HCT-116, 48 h
# Outline: (§2)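 NCI five-dose screen at 0.01-100 µM, diluted from DMSO stocks in buffered saline (final DMSO <1%). Cells at 6×10^4 cells/ml in RPMI 1640 with 10% FBS, in duplicate wells, at 37 °C under 5% CO2 for 48 h. Cells diluted tenfold in saline and Coulter-counted. GI50, TGI and LC50 taken from log concentration-growth inhibition curves.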
# [3] = system: ACHN; assay: Growth inhibition of human ACHN cells after 48 hrs by coulter counting analysis; assay type: functional; outline: as §2
# [4] = Growth inhibition of human SF295 cells after 48 hrs by coulter counting analysis; assay type: functional; conditions: SF-295, 48 h; outline: as §1
# [5] = system: A549; assay: Growth inhibition of human A549/ATCC cells after 48 hrs by coulter counting analysis; assay type: functional; conditions: A549, 48 h; outline: as §2
# [6] = system: CAKI-1; assay: Growth inhibition of human CAKI-1 cells after 48 hrs by coulter counting analysis; assay type: functional; conditions: CAKI-1, 48 h; outline: as §2
# [7] = system: K562; assay: Growth inhibition of human K562 cells after 48 hrs by coulter counting analysis; assay type: functional; conditions: K562, 48 h; outline: as §2
# [8] = system: NCI-H522; assay: Growth inhibition of human NCI-H522 cells after 48 hrs by coulter counting analysis; assay type: functional; conditions: NCI-H522, 48 h; outline: as §1
# [9] = target: Cyclin-dependent kinase 4/cyclin D1 (Homo sapiens) (UniProt P11802+P24385); assay: Inhibition of CDK4/Cyclin D1 (unknown origin) at 20 uM after 30 mins by scintillation counting analysis relative to control; assay type: protein-complex assay
# Outline: (§3)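 Recombinant kinases, cloned, expressed and purified in-house. Radiometric ³³P-ATP assay with kinase at ~10-50 nM final and 1-5 µg peptide or protein substrate. Compound at 20 µM final, in duplicate. Reaction started by adding ATP, run 30 min at ambient temperature, then spotted on P81 phosphocellulose. Plates washed in 1% phosphoric acid and counted by scintillation. No-substrate blank subtracted. Result is mean % activity change versus DMSO control.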
# [10] = system: SK-OV-3; assay: Growth inhibition of human SKOV3 cells after 48 hrs by coulter counting analysis; assay type: functional; conditions: SK-OV-3, 48 h; outline: as §1
# [11] = Growth inhibition of human HCT15 cells after 48 hrs by coulter counting analysis; assay type: functional; conditions: HCT-15, 48 h; outline: as §2
# [12] = system: HOP-62; assay: Growth inhibition of human HOP62 cells after 48 hrs by coulter counting analysis; assay type: functional; conditions: HOP-62, 48 h; outline: as §2
# [13] = system: PC-3; assay: Growth inhibition of human PC3 cells after 48 hrs by coulter counting analysis; assay type: functional; conditions: PC-3, 48 h; outline: as §1
# [14] = system: TK-10; assay: Growth inhibition of human TK10 cells after 48 hrs by coulter counting analysis; assay type: functional; conditions: TK-10, 48 h
# Outline: (§4)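 NCI five-dose screen, 0.01-100 µM, from DMSO stocks diluted in buffer saline (final DMSO <1%). Cells grown in RPMI 1640 + 10% FBS, seeded at 6×10^4 cells/ml, in duplicate wells. Exposure 48 h at 37 °C, 5% CO2. Cells diluted 10-fold in saline and counted by Coulter counter. GI50 derived from log concentration–percent growth inhibition curves. Controls carried matching PBS/saline/DMSO.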
# [15] = system: MDA-MB-435; assay: Growth inhibition of human MDA-MB-435 cells after 48 hrs by coulter counting analysis; assay type: functional; conditions: MDA-MB-435, 48 h; outline: as §2
# [16] = system: COLO 205; assay: Growth inhibition of human COLO205 cells after 48 hrs by coulter counting analysis; assay type: functional; conditions: COLO 205, 48 h; outline: as §2
# [17] = system: HT-29; assay: Growth inhibition of human HT-29 cells after 48 hrs by coulter counting analysis; assay type: functional; conditions: HT-29, 48 h; outline: as §2
# [18] = Growth inhibition of human UACC257 cells after 48 hrs by coulter counting analysis; assay type: functional; conditions: UACC-257, 48 h; outline: as §4
# [19] = system: SK-MEL-5; assay: Growth inhibition of human SK-MEL-5 cells after 48 hrs by coulter counting analysis; assay type: functional; conditions: SK-MEL-5, 48 h; outline: as §1
# [20] = system: IGROV-1; assay: Growth inhibition of human IGROV1 cells after 48 hrs by coulter counting analysis; assay type: functional; conditions: IGROV-1, 48 h; outline: as §2
# [21] = system: MDA-MB-468; assay: Growth inhibition of human MDA-MB-468 cells after 48 hrs by coulter counting analysis; assay type: functional; conditions: MDA-MB-468, 48 h; outline: as §1
# [22] = target: Cyclin-dependent kinase 2/cyclin E1 (Homo sapiens) (UniProt P24864+P24941); assay: Inhibition of CDK2/Cyclin E1 (unknown origin) at 20 uM after 30 mins by scintillation counting analysis relative to control; assay type: protein-complex assay; outline: as §3
# [23] = Growth inhibition of human OVCAR3 cells after 48 hrs by coulter counting analysis; assay type: functional; conditions: OVCAR-3, 48 h; outline: as §1
# [24] = Growth inhibition of human HCC2998 cells after 48 hrs by coulter counting analysis; assay type: functional; conditions: HCC 2998, 48 h; outline: as §2
# [25] = system: SK-MEL-28; assay: Growth inhibition of human SK-MEL-28 cells after 48 hrs by coulter counting analysis; assay type: functional; conditions: SK-MEL-28, 48 h; outline: as §1
# [26] = Growth inhibition of human OVCAR4 cells after 48 hrs by coulter counting analysis; assay type: functional; conditions: OVCAR-4, 48 h; outline: as §1
# [27] = system: NCI-H23; assay: Growth inhibition of human NCI-H23 cells after 48 hrs by coulter counting analysis; assay type: functional; conditions: NCI-H23, 48 h; outline: as §1
# [28] = Growth inhibition of human SF539 cells after 48 hrs by coulter counting analysis; assay type: functional; conditions: SF-539, 48 h; outline: as §1
# [29] = Growth inhibition of human UO31 cells after 48 hrs by coulter counting analysis; assay type: functional; conditions: UO-31, 48 h; outline: as §4
# [30] = Growth inhibition of human NCI60 cells after 48 hrs by coulter counting analysis; assay type: functional; conditions: NCI60, 48 h
# Outline: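 Five-dose screen (0.01-100 µM, DMSO-solubilized, under 1% DMSO final), cells in RPMI 1640 + 10% FBS at 6×10^4 cells/ml, duplicate wells, 37 °C, 5% CO2, 48 h. Cells then diluted tenfold in saline and counted by Coulter counter with dilution correction. Controls held buffer/saline/DMSO at matching dilutions. GI50 derived from log concentration-percent growth inhibition curves.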
# [31] = system: T47D; assay: Growth inhibition of human T47D cells after 48 hrs by coulter counting analysis; assay type: functional; outline: as §1
# [32] = system: NCI-H322M; assay: Growth inhibition of human NCI-H322M cells after 48 hrs by coulter counting analysis; assay type: functional; outline: as §1
# [33] = system: MCF7; assay: Growth inhibition of human MCF7 cells after 48 hrs by coulter counting analysis; assay type: functional; conditions: MCF7, 48 h; outline: as §2
# [34] = system: RPMI-8226; assay: Growth inhibition of human RPMI8226 cells after 48 hrs by coulter counting analysis; assay type: functional; conditions: RPMI-8226, 48 h; outline: as §1
# [35] = system: NCI-H226; assay: Growth inhibition of human NCI-H226 cells after 48 hrs by coulter counting analysis; assay type: functional; conditions: NCI-H226, 48 h; outline: as §1
Structure (SMILES),GI50 [1],GI50 [2],GI50 [3],GI50 [4],GI50 [5],GI50 [6],GI50 [7],GI50 [8],inhibition [9],GI50 [10],GI50 [11],GI50 [12],GI50 [13],GI50 [14],GI50 [15],GI50 [16],GI50 [17],GI50 [18],GI50 [19],GI50 [20],also measured
C=CCc1c2c(c(OC)c3ccoc13)C(=O)/C(=C/c1ccccc1OC)O2,1.44 µM,3.29 µM,4.32 µM,3.67 µM,4.12 µM,3.15 µM,3.51 µM,3.16 µM,9%,5.45 µM,3.6 µM,4.98 µM,5.25 µM,6.5 µM,3.12 µM,7.64 µM,3.98 µM,6.41 µM,3.91 µM,5.27 µM,GI50 [21]: 2.46 µM; inhibition [22]: 0%; GI50 [23]: 3.28 µM; GI50 [24]: 2.85 µM; GI50 [25]: 5.21 µM; GI50 [26]: 3.34 µM; GI50 [27]: 2.88 µM; GI50 [28]: 5.45 µM; GI50 [29]: 4.98 µM; LC50 [30]: 100 µM; TGI [30]: 58.9 µM; GI50 [31]: 4.34 µM; GI50 [32]: 5.93 µM; GI50 [33]: 2.92 µM; GI50 [34]: 3.51 µM; GI50 [35]: 3.22 µM
C=CCc1c(O)c(C(=O)/C=C/c2ccc(Cl)cc2)c(OC)c2ccoc12,2.01 µM,2.74 µM,2.31 µM,2.77 µM,4.7 µM,2.61 µM,3.25 µM,1.88 µM,0%,5.96 µM,3.4 µM,2.31 µM,3.81 µM,3.62 µM,2.06 µM,4.44 µM,1.89 µM,2.39 µM,2.07 µM,3.46 µM,GI50 [21]: 2.27 µM; inhibition [22]: 3%; GI50 [23]: 1.97 µM; GI50 [24]: 1.79 µM; GI50 [25]: 2.32 µM; GI50 [26]: 2.77 µM; GI50 [27]: 2.78 µM; GI50 [28]: 1.79 µM; GI50 [29]: 2.88 µM; LC50 [30]: 37.1 µM; TGI [30]: 11 µM; GI50 [31]: 3.29 µM; GI50 [32]: 4.88 µM; GI50 [33]: 2.51 µM; GI50 [34]: 3.04 µM; GI50 [35]: 1.52 µM
COc1c(C(=O)/C=C/c2ccccc2)c(O)cc2occc12,2.42 µM,3.72 µM,4.51 µM,7.83 µM,8.62 µM,8.07 µM,4.43 µM,4.29 µM,13%,14.1 µM,5.25 µM,11.3 µM,7.01 µM,11.2 µM,3.21 µM,15.7 µM,6.34 µM,7.01 µM,3.87 µM,3.51 µM,GI50 [21]: 6.77 µM; inhibition [22]: 1%; GI50 [23]: 3.76 µM; GI50 [24]: 3.76 µM; GI50 [25]: 7.03 µM; GI50 [26]: 5.4 µM; GI50 [27]: 6.12 µM; GI50 [28]: 3.22 µM; GI50 [29]: 3.14 µM; LC50 [30]: 55 µM; TGI [30]: 18.6 µM; GI50 [31]: 11.1 µM; GI50 [32]: 13.6 µM; GI50 [33]: 3.52 µM; GI50 [34]: 3.15 µM; GI50 [35]: 6.03 µM
C=CCc1c(O)c(C(=O)/C=C/c2ccccc2)c(OC)c2ccoc12,1.39 µM,3.03 µM,3.79 µM,2.44 µM,4.41 µM,2.8 µM,2.87 µM,2.15 µM,0%,8.08 µM,2.91 µM,5.32 µM,3.68 µM,4.96 µM,2.78 µM,5.96 µM,3.01 µM,2.56 µM,2.66 µM,3.35 µM,GI50 [21]: 3.07 µM; inhibition [22]: 0%; GI50 [23]: 2.46 µM; GI50 [24]: 1.73 µM; GI50 [25]: 2.49 µM; GI50 [26]: 2.89 µM; GI50 [27]: 2.52 µM; GI50 [28]: 1.71 µM; GI50 [29]: 2.89 µM; LC50 [30]: 41.7 µM; TGI [30]: 11.2 µM; GI50 [31]: 4.11 µM; GI50 [32]: 3.19 µM; GI50 [33]: 2.73 µM; GI50 [34]: 1.88 µM; GI50 [35]: 1.48 µM

# From ChEMBL document CHEMBL3286372, “Design, synthesis and structure-activity relationship of novel semi-synthetic flavonoids as antiproliferative agents” (2014)
